Source: PubChem BioAssay (Johns Hopkins Ion Channel Center)
In the library only some 3.5% were active in any assay of this set; here they are far more common.
RGS4 pot – RGS4 potentiators or activators, primary screen, cell-based, HEK293 M3R inducible RGS4, calcium flux. carbachol calcium flux Fluo4; stronger effect = lower value. B-score at 10 µM. actives 0.92% (n = 310,000). AID 463111, 2010;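 active = B-score of the integrated calcium signal more than 4 SD below the library mean, with starting fluorescence not abnormally high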;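 also: negative B-score means reduced calcium response which marks RGS4 activation or potentiation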
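Also added: carbachol at ECmax as muscarinic agonist stimulus; Assay system: HEK293 cells with stable M3R and inducible RGS4; Timing: overnight RGS4 induction, 30 min dye load 37 °C, 20 min compound RT; Measured by: Fluo4-AM (2 µM) calcium-flux fluorescence, kinetic read.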
MrgX1 ag – agonists of human MrgX1 receptor, primary screen, HEK293 cells, Fluo-4 calcium flux; Fluo-4 calcium fluorescence, agonist mode; stronger effect = higher value; actives 0.44% (n = 310,000); AID 588627, 2011; B-score at 10 µM; Mas-related G-protein coupled receptor member X1 (Homo sapiens), Q96LB2;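 active = calcium response B-score plate-corrected fluorescence ratio at least 3 library SD, with starting fluorescence B-score inside 5 SD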
Target sequence (Q96LB2 whole entry, looked up): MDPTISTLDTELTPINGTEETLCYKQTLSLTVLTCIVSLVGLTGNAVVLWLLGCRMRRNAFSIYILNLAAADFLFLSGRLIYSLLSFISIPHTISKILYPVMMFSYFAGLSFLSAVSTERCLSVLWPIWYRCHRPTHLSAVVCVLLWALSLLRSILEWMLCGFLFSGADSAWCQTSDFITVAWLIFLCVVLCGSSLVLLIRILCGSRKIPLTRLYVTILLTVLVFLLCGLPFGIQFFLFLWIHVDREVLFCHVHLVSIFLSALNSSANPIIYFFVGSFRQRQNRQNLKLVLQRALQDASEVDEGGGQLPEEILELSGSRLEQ
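Test system: HEK293 cells stably expressing human MrgX1 receptor; amount: 15,000 cells per well; doses: compound delivered in addition one of three; times: overnight plating before 1 h dye loading; detection: Fluo-4 NW calcium-flux fluorescence, kinetic read; read-out basis: B-scored fluorescence response ratio; controls: positive and negative controls per plate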
RGS4 block – RGS4 inhibitors, primary screen, cell-based, HEK293 M3R inducible RGS4, calcium flux | Regulator of G-protein signaling 4 (Homo sapiens), P49798 | Fluo-4 calcium flux; stronger effect = higher value; triggered by carbachol at its EC20 | B-score at 10 µM | actives 0.45% (n = 310,000);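 active = B-score, a plate-corrected calcium signal, over three deviations above library mean, with baseline fluorescence within five deviations of library mean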;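 also: RGS4 expression induced by doxycycline in cells with stable M3 receptor; B-score is computed from the integrated fluorescence ratio over baseline after carbachol; higher B-score means a larger calcium signal and so more RGS4 inhibition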
Target sequence (P49798 whole entry, looked up): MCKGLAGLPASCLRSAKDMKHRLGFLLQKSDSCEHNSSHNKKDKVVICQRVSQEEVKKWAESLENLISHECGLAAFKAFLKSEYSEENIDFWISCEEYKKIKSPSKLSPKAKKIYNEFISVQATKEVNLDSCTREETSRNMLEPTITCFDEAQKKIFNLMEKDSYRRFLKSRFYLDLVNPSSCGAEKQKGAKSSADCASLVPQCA
MrgX1 antagonist – antagonists of human MrgX1 receptor, primary screen, HEK293 cells, Fluo-4 calcium flux. Mas-related G-protein coupled receptor member X1 (Homo sapiens), Q96LB2. AID 588676, 2011. BAM8-22 antagonism; stronger effect = lower value. B-score at 10 µM. actives 1.3% (n = 310,000);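 active = calcium-response B-score plate-corrected more than 3 library SD below zero, starting fluorescence within 5 deviations, no agonist response on first addition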;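 also: peak minus trough fluorescence over baseline after final BAM8-22 challenge near maximal dose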
MrgX1 PAM – positive allosteric modulators of MrgX1, primary screen, HEK293 cells, Fluo-4 calcium flux; Mas-related G-protein coupled receptor member X1 (Homo sapiens), Q96LB2; FDSS; stronger effect = higher value; B-score at 10 µM; actives 0.63% (n = 310,000); AID 588675, 2011;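 active = plate-corrected calcium response at least 3 library SD above typical, normal starting fluorescence, not activating the receptor alone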;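 also: compound read alongside a low EC10 to EC30 dose of BAM8-22 agonist; peak minus trough fluorescence over baseline measured at the second addition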
MrgX1 ant reconf – MrgX1 receptor antagonists, duplicate retest, confirmation, HEK293 cells, Fluo-4 calcium flux | actives 19% (n = 2,300) | BAM8-22 calcium flux; stronger effect = lower value | shares compounds with MrgX1 antagonist | AID 602420, 2012 | remaining BAM8-22 calcium response % of control (stronger effect = lower value), % at 10 µM;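 active = remaining agonist calcium response no higher than 100% minus 3 SD of agonist-only control wells, with starting fluorescence near control levels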;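 also: agonist BAM8-22 given at a near maximal EC90 to ECmax level; peak minus minimum fluorescence divided by baseline after agonist addition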
HEK293 Ca flux – nonspecific calcium signal in parental HEK293, confirmation, counter-screen for MrgX1 antagonist project, parental HEK293 cells, Fluo-4 calcium flux; shares compounds with MrgX1 antagonist; Fluo-4 calcium fluorescence, FDSS; actives 2% (n = 4,000); fluorescence ratio F(max-min)/F0 at 10 µM; AID 624111, 2012;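 active = duplicate-averaged calcium fluorescence ratio at least three times the standard deviation of buffer wells, a nonspecific response in parental cells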
HEK293 Ca counter – calcium response in parental HEK293 cells, primary screen, counter-screen for MrgX1 allosteric activator project, cell-based, Fluo-4 calcium flux, duplicate; fluorescence ratio F(max-min)/F0 at 10 µM; Fluo-4 fluorescence ratio; stronger effect = higher value; shares compounds with MrgX1 antagonist; actives 0.4% (n = 4,000);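 active = calcium fluorescence ratio, averaged over duplicates, at least 3 SD of the buffer-well ratio, meaning a nonspecific response in receptor-free cells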;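 also: untransfected parental HEK293 lacking MrgX1 used as counterscreen for MrgX1 allosteric activators; fluorescence change taken during the second addition on a kinetic imager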
HEK293 Ca cntr2 – calcium response in parental HEK293 cells, primary screen, counter-screen for MrgX1 agonist project, cell-based, Fluo-4 calcium flux, duplicate, agonist mode. shares compounds with MrgX1 antagonist. Fluo-4 calcium fluorescence (FDSS); stronger effect = higher value. fluorescence ratio F(max-min)/F0 at 10 µM. actives 8.7% (n = 4,000);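 active = calcium fluorescence ratio at least three times the spread of buffer wells, meaning a non-specific response in parental cells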
Numbers without * were called inactive; i = inactive; nt = no result shown.

SMILES	RGS4 pot	MrgX1 ag	RGS4 block	MrgX1 antagonist	MrgX1 PAM	MrgX1 ant reconf	HEK293 Ca flux	HEK293 Ca counter	HEK293 Ca cntr2
C=CCOC(=O)C1=C(C)N(C)C(=O)NC1c1cc2c(cc1Br)OCO2 (stereo not drawn)	i	i	i	-4.7*	i	85%*	i	i	i
COC(=O)c1ccc(NCN2C(=O)C3C4CCC(C4)C3C2=O)cc1 (stereo not drawn)	i	i	i	-5.6*	i	i	i	i	i
COc1ccc(CCNC(=O)c2cc3c(=O)n(C)c4ccccc4c3n2C)c(OC)c1	i	i	i	i	i	nt	nt	nt	nt
Cc1c(C(=O)O)[nH]c2c1C(=O)CC(c1ccc(Cl)cc1)C2 (stereo not drawn)	i	i	i	-4.5*	i	i	i	i	i
Nc1cccc(-c2csc(-n3ncc(C(=O)O)c3C(F)(F)F)n2)c1	i	i	i	i	i	nt	nt	nt	nt
CCOC(=O)C1CCN(S(=O)(=O)c2cc3c(cc2C)NC(=O)CO3)CC1	i	i	i	i	i	nt	nt	nt	nt
Cc1[nH]c2ccc(C(=O)O)cc2c1C	i	i	i	-8.6*	i	i	i	i	i
Cc1cc(C)n2c(=O)c3ccc(Cl)cc3nc2c1C#N	i	i	i	-5.8*	i	i	i	i	i
COc1cc(/C=C2/C(=N)N3C=CSC3=NC2=O)ccc1OCCCOc1ccccc1C	i	i	i	i	i	nt	nt	nt	nt
Cc1ccc(-n2nc3c(=O)n(CC(=O)NCCCc4ccccc4)nc(C)c3c2C)cc1	i	i	i	i	i	nt	nt	nt	nt
COc1cc2c(cc1OC)C(COc1ccc([N+](=O)[O-])cc1)N(C(C)=O)CC2 (stereo not drawn)	i	i	i	i	i	nt	nt	nt	nt
Cc1ccc(S(=O)(=O)NCc2ccccc2)cc1C(=O)N(C)Cc1ccccc1F	i	i	i	i	i	nt	nt	nt	nt
CCc1nnc2sc(-c3ccc(NC(=O)c4ccco4)cc3)nn12	i	i	i	-8.1*	i	i	i	i	i
O=C(NCCCn1ccnc1)c1cccc(S(=O)(=O)Nc2ccc(Br)cc2)c1	i	i	i	-4.5*	i	i	i	i	i
COc1ccc(CC(=O)OCC(=O)NCc2ccco2)cc1OC	i	i	i	-5.3*	i	i	i	i	i
CCNC(=O)C(=O)c1c(-c2ccccc2)[nH]c2ccccc12	i	i	i	i	i	nt	nt	nt	nt
NC(=O)c1c(NC(=O)CN2CCN(S(=O)(=O)c3ccccc3)CC2)sc2c1CCC2	i	i	i	i	i	nt	nt	nt	nt
Cc1ccc(NC(=O)C2(c3cccs3)CCOCC2)cc1C	i	i	i	-4.8*	i	i	i	i	i
COC(=O)C1=C(C)NC(=O)C1(Nc1ccc(Cl)cn1)C(F)(F)F (stereo not drawn)	i	i	i	-4.6*	i	i	i	i	i
O=C(OCc1nnc(-c2ccccc2)o1)C1CC(=O)N(Cc2ccco2)C1 (stereo not drawn)	i	i	i	-5*	i	i	i	i	i
CCc1cc2c(=O)[nH]c(-c3ccncc3)nc2s1	i	i	i	-6.6*	i	i	i	i	i
Cc1cccc(NC(=O)CSc2nnc(CNC(=O)c3ccc(S(=O)(=O)N(C)C)cc3)n2-c2ccc(F)cc2)c1	i	i	i	i	i	nt	nt	nt	nt
CC(C)C(NS(=O)(=O)c1cccs1)C(=O)NCc1ccc2c(c1)OCO2 (stereo not drawn)	i	i	i	-4.6*	i	i	i	i	i
CCOCCn1c(CCCO)nc2ccccc21	i	i	i	-11*	i	i	i	i	i
CCOc1cc(C(=S)N2CCOCC2)cc(Br)c1OS(=O)(=O)c1ccccc1	i	i	i	i	i	nt	nt	nt	nt
SMILES	RGS4 pot	MrgX1 ag	RGS4 block	MrgX1 antagonist	MrgX1 PAM	MrgX1 ant reconf	HEK293 Ca flux	HEK293 Ca counter	HEK293 Ca cntr2
COc1ccc(-c2nc(-c3ccccc3)c(-c3cccs3)[nH]2)cc1OC	i	i	i	i	i	nt	nt	nt	nt
NS(=O)(=O)Oc1ccccc1	i	i	i	i	i	nt	nt	nt	nt
O=C(COC(=O)C1CCN(c2ccc(C(F)(F)F)cn2)CC1)c1ccc(F)cc1	i	i	i	i	i	nt	nt	nt	nt
CN1CCN(S(=O)(=O)c2cccc(C(=O)Nc3ccccc3N3CCCC3)c2)CC1	i	i	i	-4.6*	i	i	i	i	i
O=C(CSc1nnc(CNC(=O)c2cccs2)o1)NC1CCCCC1	i	i	i	-7.1*	i	i	i	i	i
CCSc1nc2cc(OC)c(OC)cc2c(=O)n1CC	i	i	i	-4.8*	i	i	i	i	i
CCc1nnc(NC(=O)CSc2nc3cccnc3n2Cc2ccccc2)s1	i	i	i	-5.9*	i	i	i	i	i
CC(=O)Nc1ccc2c(c1)N(C(C)=O)c1ccccc1CC2	i	i	i	-4.7*	i	82%*	i	i	i
CCCCN(C(=O)/C=C/c1ccc(OC)cc1)C1CCS(=O)(=O)C1 (stereo not drawn)	i	i	i	i	i	nt	nt	nt	nt
Cc1ccc(C(NC(=O)N2CCOCC2)C(Cl)(Cl)Cl)cc1F (stereo not drawn)	i	i	i	-5.3*	i	81%*	i	i	i
O=[N+]([O-])c1cc([N+](=O)[O-])c(Oc2c(Cl)cccc2Cl)cc1NN1CCCCC1	i	i	i	i	i	nt	nt	nt	nt
